From PubChem BioAssay
HCV NS3 hel inh: inhibitors of Hepatitis C virus NS3 helicase. NS3 helicase DNA unwinding, Cy5 molecular beacon fluorescence. inhibition, % at 10.9 µM. 290,000 compounds, 0.56% hits;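 active means inhibition above the mean of all tested compounds plus 3 SD, set per campaign, cut at about 35% in these data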;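 further: 0% = DMSO wells and 100% = thioflavine S control wells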
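System: HCV NS3 helicase fragment; control set: DMSO and thioflavine S; technique: Cy5 fluorescence at 0 and 60 min, beacon hairpin quenching; reagent: beacon DNA duplex substrate plus ATP; replicates: singlicate; schedule: 1 h reaction at 25 °C, ATP-initiated; medium: MOPS buffer pH 6.5 with MgCl2, DTT, Tween20, BSA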
FID counter: fluorescent intercalator displacement, NS3 helicase counter-screen. DNA fluorescent intercalator displacement, fluorescence. inhibition, % at 7.9 µM. 290,000 compounds, 0.17% hits. AID 1845; in the data active means inhibition above about 37%;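 further: 0% = vehicle and 100% = reference compound; higher means more ethidium bromide displaced from hairpin DNA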
HSP90 refold inh: inhibitors of HSP90 luciferase refolding in rabbit reticulocyte lysate; luciferase refolding luminescence, 3 h; 290,000 compounds, 0.91% hits; inhibition, % at 5.6 µM;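 active means inhibition above the screen-wide mean plus 3 SD, computed separately per campaign, cut at about 16% in these data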;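 further: 0% = DMSO wells and 100% = 60 µM geldanamycin wells; inhibitors lower the luminescence because luciferase stays unfolded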
HSF-1 act: increases HSF-1 driven luciferase reporter signal. AID 504408. activation, % at 9 µM. NIH3T3-HGL HSF-1 luciferase reporter, MG132, 8 h; 100% = twice DMSO control signal. 300,000 compounds, 1.7% hits;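 active means mean replicate activation of at least 50% with a set share of replicates each reaching 50%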;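 further: 0% = median of the neutral control wells and 100% = twice that signal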
HCV core dimer: HCV core protein dimerization inhibition; TR-FRET GST/Flag-core106 dimerization, 1536-well; inhibition, % at 5 µM; 300,000 compounds, 0.33% hits; AID 1899;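 active means inhibition above the mean of all tested compounds plus 3 SD, set per screening campaign, cut at about 45% in these data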
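System: GST/Flag-tagged HCV core106 proteins. Incubation: compound-protein-antibody incubation 4 h at 22.5 °C. Technique: HTRF with 340 nm excitation, 617/671 nm emission. Medium: KF-containing HEPES buffer, pH 7.45, DTT, CHAPS, BSA. Read-out: inhibition (%) from 671 over 617 nm ratio. Also added: Eu(K)-anti-GST 90 ng/mL plus XL665-anti-Flag 1 µg/mL.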
HSF1 inh: HSF1 inhibition; NIH3T3-HGL HSE-luciferase, MG132-induced, luminescence 8 h; hits give low values; activity change, negative = inhibition, % at 7.5 µM (by protocol); 300,000 compounds, 0.77% hits;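 active means more than half of replicate wells show activity change below -50%, luminescence cut by over half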;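 further: luciferase reports HSF-1 transcriptional activity via heat shock element; 0% = median of DMSO wells and -100% = zero luminescence signal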
* = called active by the depositor; / = no result shown. Compounds with a hit are over-represented: about 3.9% of the library has one in this group of screens.

SMILES | HCV NS3 hel inh | FID counter | HSP90 refold inh | HSF-1 act | HCV core dimer | HSF1 inh
CCOC(=O)CCCNS(=O)(=O)c1c(C)ccc2nsnc12 | -3 | -2 | 2 | -91 | 1 | -89*
CC(C)(C)c1ccc(OCc2ccc(C(=O)NCc3cccnc3)o2)cc1 | -8 | -26 | 11 | 112* | -3 | 57
O=C(O)c1ccc(C2CCCCC2)cn1 | 1 | -32 | 4 | -2 | -4 | 0
COCCOC(=O)C1=C(C)NC(=O)NC1c1cccc2ccccc12 (centres undefined) | 2 | -16 | -4 | 13 | -9 | -4
Cc1ccc(COc2ccc3c(c2)OCO3)cc1 | -4 | -11 | 3 | 59* | -11 | 51
Clc1ccc(Cn2c(/C=C/c3ccco3)nc3ccccc32)cc1 | 23 | -29 | -1 | 38 | 58* | 4
COc1cc(/C=C(\C#N)C(=O)Nc2ccccn2)ccc1O | -11 | -2 | -2 | 23 | -8 | -3
O=C(O)c1ccc2c(c1)C(=O)/C(=C/c1ccccc1)C2=O | 5 | -7 | 3 | 7 | -29 | -6
S=C1NC2=C(CCCC2=C2SCCS2)C(c2ccccc2)N1 (centres undefined) | 12 | -15 | 7 | -43 | 46* | -40
O=C(CNC(=S)N(CCCN1CCOCC1)Cc1cccs1)N1CCCCCC1 | -14 | 1 | -1 | / | 3 | /
O=C(NNC(=S)NC(=O)c1ccco1)c1ccc(F)cc1 | -1 | -5 | 4 | 1 | -4 | 6
COc1ccccc1NC(=O)NC1CC(=O)N(c2ccc3c(c2)OCCO3)C1 (centres undefined) | / | / | / | -3 | -3 | -2
CCN(CC)c1ccc(NC(=O)CSc2nc3ccccc3c(=O)n2-c2cc(S(=O)(=O)N(C)C)ccc2C)cc1 | -13 | 5 | 16* | -15 | 24 | -7
CCOc1ccc(/C=N/NC(=S)NC2CC3C=CC2C3)cc1 (centres undefined) | -4 | -13 | -3 | 53* | 1 | 35
CC1(C)C(=O)Nc2ccccc2N1C(=O)COc1ccc(S(=O)(=O)N2CCOCC2)cc1Cl | -1 | -27 | -4 | 10 | 65* | -6
Cc1cccc(NC(=O)COc2ccc(Br)cc2/C=N/O)c1 | 4 | -9 | -4 | 107* | 0 | 65
N/C(=N\OC(=O)COc1ccc(Br)cc1Cl)c1cccnc1 | -2 | -8 | 4 | 60* | -1 | 31
CCc1cc(=O)oc2cc(OCC(=O)N3CCC[C@H]3C(=O)O)ccc12 | 5 | 95* | -2 | -5 | 2 | -2
CCCN1C(=O)c2ccc(C(=O)Nc3nccs3)cc2C1=O | 1 | 0 | -1 | -4 | 0 | 2
O=C(CC(c1ccco1)S(=O)(=O)c1ccccc1)c1ccccc1 (centres undefined) | 6 | -4 | 0 | 85* | -4 | 65
N=c1c(C(=O)NCc2ccco2)cc2c(=O)n3ccccc3nc2n1Cc1ccccc1 | 11 | -15 | 0 | -7 | 65* | 1
CCCN(CCC)C(=O)CC(c1ccccc1)c1cc(Br)ccc1O (centres undefined) | -5 | -25 | 6 | -5 | 6 | -1
Cc1cccc(NC(=O)c2ccc(N3CCCCC3)c([N+](=O)[O-])c2)n1 | -13 | -5 | 4 | 62* | 0 | 32
Cc1ccc(NS(=O)(=O)c2ccc(Cl)c(C(=O)Nc3ccccc3-c3nc4ccccc4[nH]3)c2)cc1C | -1 | 6 | -5 | 7 | 29 | 0
COc1ccc(-c2cn[nH]c2-c2ccc(OCc3ccc([N+](=O)[O-])cc3)cc2O)cc1 | 8 | 5 | 3 | -6 | -3 | -14
SMILES | HCV NS3 hel inh | FID counter | HSP90 refold inh | HSF-1 act | HCV core dimer | HSF1 inh
O=C(NC(=S)Nc1ccc(N2CCOCC2)c(Cl)c1)c1cccs1 | -5 | 4 | -1 | 28 | 7 | 6
Cc1ccc(S(=O)(=O)CC(=O)N(CCCN2CCOCC2)c2nc3c(F)cccc3s2)cc1 | / | / | / | 13 | 0 | 6
CN1CCN(S(=O)(=O)c2ccc(N3CCN(S(=O)(=O)/C=C/c4ccccc4)CC3)nc2)CC1 | -31 | 3 | 3 | -4 | 0 | -3
CC(C)(C)c1ccc(C(=O)Nc2ccc([N+](=O)[O-])cn2)cc1 | -1 | 2 | -4 | 54* | 0 | 38
C(=N\Nc1nc2ccccc2[nH]1)/c1ccc2c(c1)OCCO2 | -24 | 12 | 5 | 71* | -8 | 49
CCN1CCN(c2cc(C)c3cc(NC(=S)NCCN(C)C)ccc3n2)CC1 | 25 | 49* | 0 | -2 | -2 | -4
Cc1cc(C)c(S(=O)(=O)Nc2cccc(C(=O)O)c2)cc1S(=O)(=O)Nc1cccc(C(=O)O)c1 | / | / | / | -15 | -2 | -1
N#CC(CO)(Cc1ccc(OC(F)F)cc1)c1nc2ccccc2[nH]1 (centres undefined) | 1 | -4 | 0 | 72* | 3 | 46
CC(NC1CCCCC1)C(=O)NN=C(c1ccccc1)c1ccccc1 (centres undefined) | -2 | 8 | -1 | 22 | 4 | 12
CCc1cccc2sc(N(CCCN3CCOCC3)C(=O)CS(=O)(=O)c3ccccc3)nc12 | / | / | / | 5 | 3 | 5
O=c1c2cc(N3CCOCC3)ccc2[nH]c(=S)n1Cc1ccc(Cl)cc1 | 0 | -3 | 5 | 56* | 2 | 17
Cc1cc(-c2csc(NC(=O)c3ccc(C#N)cc3)n2)c(C)n1Cc1ccccc1 | 33 | -10 | 7 | 1 | 52* | -6
O=C(Nc1ccc(Br)cc1)C1CCCC1 | 17 | -2 | -2 | 5 | -15 | 1
CCCCN(C)CCNC(=S)Nc1ccc2nc(N3CCN(CC)CC3)cc(C)c2c1 | -7 | 46* | -1 | -3 | -18 | -4
O=C(NCc1ccccn1)c1cccc([N+](=O)[O-])c1 | -4 | -3 | 0 | 62* | -1 | 18
COc1ccc(OC(C)C(=O)N2CCC(C)CC2)cc1 (centres undefined) | -6 | -8 | 0 | -73 | 0 | -66*
COc1ccc(C(=O)Nn2cnc3ccccc3c2=O)c(OC)c1 | -2 | -1 | -1 | 21 | -9 | 11
COC(=O)c1cccc(NC(=O)c2ccc3c(c2)C(=O)N(CC2CCCO2)C3=O)c1 (centres undefined) | 8 | -13 | 6 | 3 | -3 | -4
O=C(CSc1nnc(-c2ccncc2)n1Cc1ccco1)OC1CCCCC1 | 4 | -26 | -4 | -4 | 3 | 7
COc1cccc(NC(=O)CCSc2nnc3scc(-c4ccccc4)n23)c1 | -1 | -16 | 4 | -78 | 1 | -73*
COc1ccc(CN=C2NN=C(c3ccc(Cl)cc3)CS2)cc1 | -8 | -11 | -3 | 8 | 4 | -2
CCOc1ccc(C2=Cc3cc(OC)c(OC)cc3C(=C(Cl)Cl)O2)cc1 | -3 | -7 | 2 | / | / | /
